Data reported in ChEMBL document CHEMBL1255444, “In vitro antibacterial activities of JNJ-Q2, a new broad-spectrum fluoroquinolone” (Antimicrob Agents Chemother, 2010).
Values after ≈ are worked out from the molar mass of the structure shown.

How the values were obtained:
[1] = system: Pseudomonas aeruginosa; assay: Antibacterial activity against Pseudomonas aeruginosa ATCC 27853 by broth microdilution method; type: functional
In short: (§1)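 MICs by CLSI M07-A7 broth microdilution in cation-adjusted Mueller-Hinton medium. For S. pneumoniae the medium was supplemented with 5% lysed horse blood. CLSI quality control strains were run alongside as appropriate.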

[2] = system: Streptococcus pneumoniae; assay: Antibacterial activity against Streptococcus pneumoniae isolate OC6608 assessed as log reduction in bacterial growth at 2 times MIC measured at 6 hrs by time-kill assay; type: functional
In short: (§2)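 Drug was diluted from 50× stocks made in water or acidified water. Samples were taken at 6 and 24 h and serially diluted onto TSA-5% sheep blood plates. Plates were incubated 20–24 h at 37°C in 5% CO2 before counting CFU. Log10 titer change is given relative to the starting inoculum.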

[3] = system: Staphylococcus aureus; assay: Antibacterial activity against methicillin-resistant Staphylococcus aureus isolate OC17042 harboring gyrA S84L/G106D, parC S80F and parE D732N mutant gene assessed as log reduction in bacterial growth at 4 times MIC measured at 24 hrs by time-kill assay; type: functional
In short: (§3)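 Overnight MRSA cultures were diluted into fresh cation-adjusted Mueller-Hinton broth to about 5 × 10^6 CFU/ml. […] Samples were plated serially diluted on trypticase soy agar, and CFU were counted after 20-24 h at 37°C. Value is the log10 decrease at 24 h from the starting inoculum; detection limit 100 CFU.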

[4] = system: Staphylococcus aureus; assay: Antibacterial activity against methicillin-resistant Staphylococcus aureus by broth microdilution method; type: functional
In short: (§4)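 CLSI M07-A7 broth microdilution MIC. Medium was cation-adjusted Mueller-Hinton broth. For S. pneumoniae it was Mueller-Hinton supplemented with 5% lysed horse blood. CLSI quality-control strains were included as appropriate.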

[5] = system: Staphylococcus aureus; assay: Antibacterial activity against methicillin-resistant Staphylococcus aureus isolate OC11696 assessed as log reduction in bacterial growth at 4 times MIC measured at 24 hrs by time-kill assay; type: functional; in short: as §3
[6] = system: Streptococcus pneumoniae; assay: Antibacterial activity against Streptococcus pneumoniae isolate OC7189 assessed as log reduction in bacterial growth at 2 times MIC measured at 24 hrs by time-kill assay; type: functional; in short: as §2
[7] = system: Streptococcus pneumoniae; assay: Antibacterial activity against Streptococcus pneumoniae isolate OC7189 assessed as log reduction in bacterial growth at 4 times MIC measured at 24 hrs by time-kill assay; type: functional; in short: as §2
[8] = system: Escherichia coli; assay: Antibacterial activity against ciprofloxacin-resistant Escherichia coli by broth microdilution method; type: functional; in short: as §4
[9] = system: Streptococcus pneumoniae; assay: Antibacterial activity against Streptococcus pneumoniae isolate OC5462 assessed as log reduction in bacterial growth at 4 times MIC measured at 6 hrs by time-kill assay; type: functional; in short: as §2
[10] = system: Moraxella catarrhalis; assay: Antibacterial activity against Moraxella catarrhalis by broth microdilution method; type: functional; in short: as §1
[11] = system: Staphylococcus aureus; assay: Antibacterial activity against methicillin-resistant Staphylococcus aureus isolate OC11696 assessed as log reduction in bacterial growth at 2 times MIC measured at 24 hrs by time-kill assay; type: functional; in short: as §3
[12] = system: Streptococcus pneumoniae; assay: Antibacterial activity against Streptococcus pneumoniae isolate OC6585 assessed as log reduction in bacterial growth at 2 times MIC measured at 24 hrs by time-kill assay; type: functional; in short: as §2
[13] = system: Staphylococcus aureus; assay: Antibacterial activity against methicillin-resistant Staphylococcus aureus isolate OC2838 assessed as log reduction in bacterial growth at 4 times MIC measured at 24 hrs by time-kill assay; type: functional; in short: as §3
[14] = system: Streptococcus pneumoniae; assay: Antibacterial activity against Streptococcus pneumoniae OC7453 harboring gyrA S81F mutant gene by agar dilution method; type: functional
In short: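 MICs for the resistance-selection studies were determined by CLSI agar dilution on Mueller-Hinton medium. For S. pneumoniae the medium was supplemented with 5% lysed horse blood. For MRSA fluctuation-assay strains an arithmetic agar dilution scheme was used for a more precise MIC.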

[15] = system: Staphylococcus epidermidis; assay: Antibacterial activity against methicillin-, ciprofloxacin-resistant Staphylococcus epidermidis by broth microdilution method; type: functional
[16] = system: Streptococcus pneumoniae; assay: Antibacterial activity against Streptococcus pneumoniae isolate OC7189 assessed as log reduction in bacterial growth at 2 times MIC measured at 6 hrs by time-kill assay; type: functional; in short: as §2
[17] = system: Streptococcus pneumoniae; assay: Antibacterial activity against Streptococcus pneumoniae isolate OC6610 assessed as log reduction in bacterial growth at 4 times MIC measured at 6 hrs by time-kill assay; type: functional; in short: as §2
[18] = system: Streptococcus pneumoniae; assay: Antibacterial activity against Streptococcus pneumoniae isolate OC7376 assessed as log reduction in bacterial growth at 4 times MIC measured at 24 hrs by time-kill assay; type: functional; in short: as §2
[19] = system: Streptococcus pneumoniae; assay: Antibacterial activity against Streptococcus pneumoniae isolate OC5462 assessed as log reduction in bacterial growth at 2 times MIC measured at 24 hrs by time-kill assay; type: functional; in short: as §2
[20] = system: Streptococcus pneumoniae; assay: Antibacterial activity against Streptococcus pneumoniae isolate OC6585 by broth microdilution method; type: functional; in short: as §4
[21] = system: Staphylococcus epidermidis; assay: Antibacterial activity against methicillin-resistant Staphylococcus epidermidis by broth microdilution method; type: functional
[22] = system: Streptococcus pneumoniae; assay: Antibacterial activity against Streptococcus pneumoniae isolate OC7368 by broth microdilution method; type: functional; in short: as §4
[23] = system: Staphylococcus aureus; assay: Antibacterial activity against methicillin-resistant Staphylococcus aureus isolate OC4222 harboring gyrA S84L and parC S80F mutant gene assessed as log reduction in bacterial growth at 4 times MIC measured at 24 hrs by time-kill assay; type: functional; in short: as §3
[24] = system: Streptococcus pneumoniae; assay: Antibacterial activity against Streptococcus pneumoniae isolate OC6610 assessed as log reduction in bacterial growth at 2 times MIC measured at 6 hrs by time-kill assay; type: functional; in short: as §2
[25] = system: Citrobacter freundii; assay: Antibacterial activity against Citrobacter freundii by broth microdilution method; type: functional; in short: as §1
[26] = system: Streptococcus pneumoniae; assay: Antibacterial activity against Streptococcus pneumoniae isolate OC6608 assessed as log reduction in bacterial growth at 4 times MIC measured at 6 hrs by time-kill assay; type: functional; in short: as §2
[27] = system: Streptococcus pneumoniae; assay: Antibacterial activity against Streptococcus pneumoniae isolate OC7189 by broth microdilution method; type: functional; in short: as §4
[28] = system: Streptococcus pneumoniae; assay: Antibacterial activity against Streptococcus pneumoniae isolate OC7368 assessed as log reduction in bacterial growth at 4 times MIC measured at 24 hrs by time-kill assay; type: functional; in short: as §2
[29] = system: Staphylococcus aureus; assay: Antibacterial activity against methicillin-resistant Staphylococcus aureus isolate OC8530 harboring gyrA S84L and parC I143V mutant gene assessed as log reduction in bacterial growth at 4 times MIC measured at 24 hrs by time-kill assay; type: functional
In short: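 Time-kill in cation-adjusted Mueller-Hinton broth. […] Samples were taken up to 24 h, serially diluted onto TSA and counted after 20–24 h at 37°C. Result is log10 decrease at 24 h from the starting inoculum; detection limit 100 CFU.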

[30] = Distribution coefficient, log D of the compound; type: physicochemical; conditions: octanol/water
[31] = system: Providencia stuartii; assay: Ratio of Ciprofloxacin MIC90 to compound MIC90 for Providencia stuartii; type: functional
[32] = system: Staphylococcus aureus; assay: Antibacterial activity against methicillin-resistant Staphylococcus aureus isolate OC8525 harboring wild type quinolone resistance-determining region by broth microdilution method; type: functional
[33] = system: Staphylococcus aureus; assay: Antibacterial activity against methicillin-resistant Staphylococcus aureus isolate OC11521 harboring gyrA S84L/S85P, parC E84G mutant gene assessed as log reduction in bacterial growth at 4 times MIC measured at 24 hrs by time-kill assay; type: functional; in short: as §3

COc1c(N2CCC/C(=C(\F)CN)C2)c(F)cc2c(=O)c(C(=O)O)cn(C3CC3)c12 [ACORAFLOXACIN]
MIC50 [1]: 1 µg/mL (≈ 2.38 µM)
MIC90 [1]: 2 µg/mL (≈ 4.77 µM)
deltalog10CFU/ml [2]: 3.8
deltalog10CFU/ml [3]: 3.5
MIC50 [4]: 0.12 µg/mL (≈ 0.286 µM)
MIC90 [4]: 0.25 µg/mL (≈ 0.596 µM)
deltalog10CFU/ml [5]: 6.5
deltalog10CFU/ml [6]: 7.5
deltalog10CFU/ml [7]: 7.2
MIC50 [8]: 4 µg/mL (≈ 9.54 µM)
MIC90 [8]: 16 µg/mL (≈ 38.1 µM)
deltalog10CFU/ml [9]: 3.4
MIC [10]: ≤ 0.015 µg/mL
MIC50 [10]: ≤ 0.015 µg/mL
MIC90 [10]: ≤ 0.015 µg/mL
deltalog10CFU/ml [11]: 6.5
deltalog10CFU/ml [12]: 6.6
deltalog10CFU/ml [13]: 4.5
MIC [14]: 0.03 µg/mL (≈ 0.0715 µM)
MIC50 [15]: 0.12 µg/mL (≈ 0.286 µM)
MIC90 [15]: 0.25 µg/mL (≈ 0.596 µM)
deltalog10CFU/ml [16]: 4
deltalog10CFU/ml [17]: 3.5
deltalog10CFU/ml [18]: 6.3
deltalog10CFU/ml [19]: 3.3
MIC [20]: 0.25 µg/mL (≈ 0.596 µM)
MIC50 [21]: 0.12 µg/mL (≈ 0.286 µM)
MIC90 [21]: 0.25 µg/mL (≈ 0.596 µM)
MIC [22]: 0.12 µg/mL (≈ 0.286 µM)
deltalog10CFU/ml [23]: 4.2
deltalog10CFU/ml [24]: 3.4
MIC50 [25]: 2 µg/mL (≈ 4.77 µM)
MIC90 [25]: 8 µg/mL (≈ 19.1 µM)
deltalog10CFU/ml [26]: 4.7
MIC [27]: 0.015 µg/mL (≈ 0.0358 µM)
deltalog10CFU/ml [28]: 6.9
deltalog10CFU/ml [29]: 6.3
logD [30]: 0.37
Ratio [31]: 16
MIC [32]: 0.008 µg/mL (≈ 0.0191 µM)
deltalog10CFU/ml [33]: 2.3
